Reference: ChEMBL document CHEMBL4261548, “Mitochondria-targeted betulinic and ursolic acid derivatives: synthesis and anticancer activity” (Medchemcomm, 2017)
pIC50: −log10 of the molar value. The source made the active and inactive calls. No cut-off for these calls is given here.

How the values were obtained:
[1] = Cytotoxicity against human Tet21N cells assessed as decrease in cell viability by trypan blue test; assay type: functional, cell-based
MCF7 = assay: Cytotoxicity against human MCF7 cells assessed as decrease in cell viability by trypan blue test; assay type: functional, cell-based
HCT-116 [2] = assay: Induction of apoptosis in human HCT116 cells assessed as release of cytochrome C from mitochondria at 3.5 uM by SDS/PAGE analysis; assay type: functional, cell-based
Outline: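 HCT116 cells at about 1 × 10^6 per 100 μl were permeabilized with 0.01% digitonin in 150 mM KCl, 1 mM MgCl2, 0.2 mM EGTA and 5 mM Tris for 10 min at room temperature. Supernatant (cytosol) and pellet (mitochondria) were separated by centrifugation. Cytochrome c in each fraction was detected by 15% SDS-PAGE and western blot.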

Splenocyte = assay: Cytotoxicity against BALB/c mouse splenocytes assessed as decrease in cell viability by trypan blue test; assay type: cell-based
HCT-116 [3] = assay: Inhibition of mitochondrial respiration in human HCT116 cells after 24 hrs in presence of oligomycin/CCCP/rotenone/antimycin; assay type: functional, cell-based
Outline: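 About 15 000 HCT116 cells per well adhered overnight and were treated for 24 h. They were then held 1 h at 37 °C without CO2 in unbuffered DMEM (5 mM glucose, 2 mM glutamine, pH 7.4). Oxygen consumption was measured by Seahorse XF-96: basal, then sequential oligomycin, CCCP, and rotenone plus antimycin A. Data were normalized to total protein per well.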

HCT-116 [4] = assay: Cell cycle arrest in human HCT116 cells assessed as accumulation at sub-G1 phase by propidium iodide staining-based flow cytometric method (reference value: 0.8%); assay type: functional
HCT-116 [5] = assay: Inhibition of mitochondrial respiration in human HCT116 cells at 1 to 2 uM after 24 hrs in presence of oligomycin/CCCP/rotenone/antimycin; assay type: functional, cell-based
Outline: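 About 15 000 cells per well adhered overnight, then treated 24 h. Washed and held 1 h at 37 °C without CO2 in unbuffered DMEM (5 mM glucose, 2 mM glutamine, pH 7.4). Seahorse XF-96 oxygen consumption read: basal, then oligomycin (proton leak), CCCP (spare capacity), rotenone plus antimycin A (non-mitochondrial). Normalized to total protein per well.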

Homo sapiens [6] = species on record: Homo sapiens; assay: Induction of apoptosis in human Tet21N cells assessed as PARP cleavage at 5 to 15 uM by Western blot analysis; assay type: functional, cell-based
Outline: (§1)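 Whole-cell lysates in lysis buffer with protease inhibitors, 10 min room temperature; insoluble material cleared at 13 000 rpm, 20 min, 4 °C; equal protein loaded for SDS-PAGE and blotted; membranes blocked 1 h in 5% non-fat milk; PARP cleavage detected by ECL. HCT116 and RKO in DMEM, SK-N-BE(2) and Tet21N in RPMI 1640 with 10% FCS; Tet21N medium also hygromycin 100 μg ml–1 and geneticin 200 μg ml–1.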

HCT-116 [7] = assay: Induction of apoptosis in human HCT116 cells assessed as PARP cleavage at 20 uM by Western blot analysis; assay type: functional, cell-based; outline: as §1
RKO = assay: Induction of apoptosis in human RKO cells assessed as PARP cleavage at 50 uM by Western blot analysis; assay type: functional, cell-based; outline: as §1
Homo sapiens [8] = species on record: Homo sapiens; assay: Induction of apoptosis in human SK-N-BE(2) cells assessed as PARP cleavage at 50 uM by Western blot analysis; assay type: functional, cell-based; outline: as §1
HCT-116 [9] = assay: Induction of apoptosis in human HCT116 cells assessed as caspase-3 cleavage using DEVD-AMC as substrate by fluorescence assay; assay type: functional, cell-based
Homo sapiens [10] = species on record: Homo sapiens; assay: Induction of apoptosis in human Tet21N cells assessed as caspase-3 cleavage using DEVD-AMC as substrate by fluorescence assay; assay type: functional, cell-based

Structure (SMILES)	pIC50 ([1]; Homo sapiens)	pIC50 (MCF7; Homo sapiens, MCF7)	Activity (HCT-116 [2])	pIC50 (Splenocyte)	other results
C[C@H]1[C@H](C)CC[C@]2(C(=O)OCCOCCOCC[P+](c3ccccc3)(c3ccccc3)c3ccccc3)CC[C@]3(C)C(=CC[C@@H]4[C@@]5(C)CC[C@H](O)C(C)(C)[C@@H]5CC[C@]43C)[C@H]12	6.09	5.80	Active	–	–
C[C@H]1[C@H](C)CC[C@]2(C(=O)OCCCC[P+](c3ccccc3)(c3ccccc3)c3ccccc3)CC[C@]3(C)C(=CC[C@@H]4[C@@]5(C)CC[C@H](OC(=O)C(Cl)Cl)C(C)(C)[C@@H]5CC[C@]43C)[C@H]12	5.36	5.56	Active	5.76	–
C=C(C)[C@@H]1CC[C@]2(C(=O)O)CC[C@]3(C)[C@H](CC[C@@H]4[C@@]5(C)CC[C@H](OC(=O)C(Cl)Cl)C(C)(C)[C@@H]5CC[C@]43C)[C@@H]12	5.31	4.80	–	–	–
C=C(C)[C@@H]1CC[C@]2(C(=O)OCCOCCOCC[P+](c3ccccc3)(c3ccccc3)c3ccccc3)CC[C@]3(C)[C@H](CC[C@@H]4[C@@]5(C)CC[C@H](OC(C)=O)C(C)(C)[C@@H]5CC[C@]43C)[C@@H]12 [listing 1 of 2 here]	–	–	Active	–	inhibition (HCT-116 [3]): Dose-dependent effect
C=C(C)[C@@H]1CC[C@]2(C(=O)OCCOCCOCC[P+](c3ccccc3)(c3ccccc3)c3ccccc3)CC[C@]3(C)[C@H](CC[C@@H]4[C@@]5(C)CC[C@H](OC(C)=O)C(C)(C)[C@@H]5CC[C@]43C)[C@@H]12.[Br-]	6.01	6.07	–	–	Activity (HCT-116 [4]): 29.9%
C=C(C)[C@@H]1CC[C@]2(C(=O)OCCOCCOCC[P+](c3ccccc3)(c3ccccc3)c3ccccc3)CC[C@]3(C)[C@H](CC[C@@H]4[C@@]5(C)CC[C@H](OC(C)=O)C(C)(C)[C@@H]5CC[C@]43C)[C@@H]12 [listing 2 of 2 here]	–	–	–	–	pIC50 [1]: 5.89; pIC50 (MCF7; mcf7): 5.82
C=C(C)[C@@H]1CC[C@]2(C(=O)O)CC[C@]3(C)[C@H](CC[C@@H]4[C@@]5(C)CC[C@H](O)C(C)(C)[C@@H]5CC[C@]43C)[C@@H]12 [BETULINIC ACID]	–	< 4.60	inactive	–	inhibition (HCT-116 [5]): inactive; Activity (Homo sapiens [6]): Active; Activity (HCT-116 [7]): Active; Activity (RKO): Active; Activity (Homo sapiens [8]): Active; Activity (HCT-116 [9]): inactive; Activity (Homo sapiens [10]): inactive; Activity (HCT-116 [4]): 2.2%
C=C(C)[C@@H]1CC[C@]2(C(=O)OCCCC[P+](c3ccccc3)(c3ccccc3)c3ccccc3)CC[C@]3(C)[C@H](CC[C@@H]4[C@@]5(C)CC[C@H](OC(=O)C(Cl)Cl)C(C)(C)[C@@H]5CC[C@]43C)[C@@H]12	5.90	6.10	Active	5.71	–
C[C@H]1[C@H](C)CC[C@]2(C(=O)OCCOCCOCC[P+](c3ccccc3)(c3ccccc3)c3ccccc3)CC[C@]3(C)C(=CC[C@@H]4[C@@]5(C)CC[C@H](OC(=O)C(Cl)Cl)C(C)(C)[C@@H]5CC[C@]43C)[C@H]12	5.93	5.41	Active	5.95	–
C=C(C)[C@@H]1CC[C@]2(C(=O)OCCOCCOCC[P+](c3ccccc3)(c3ccccc3)c3ccccc3)CC[C@]3(C)[C@H](CC[C@@H]4[C@@]5(C)CC[C@H](OC(=O)C(Cl)Cl)C(C)(C)[C@@H]5CC[C@]43C)[C@@H]12	6.02	5.64	Active	6.18	–
C[C@H]1[C@H](C)CC[C@]2(C(=O)O)CC[C@]3(C)C(=CC[C@@H]4[C@@]5(C)CC[C@H](OC(=O)C(Cl)Cl)C(C)(C)[C@@H]5CC[C@]43C)[C@H]12	< 5.00	< 4.70	–	–	–
C=C(C)[C@@H]1CC[C@]2(C(=O)OCCOCCOCC[P+](c3ccccc3)(c3ccccc3)c3ccccc3)CC[C@]3(C)[C@H](CC[C@@H]4[C@@]5(C)CC[C@H](O)C(C)(C)[C@@H]5CC[C@]43C)[C@@H]12	6.13	6.15	Active	–	inhibition (HCT-116 [3]): Dose-dependent effect; Activity (HCT-116 [9]): Active; Activity (Homo sapiens [10]): Active
